Test results as given in ChEMBL document CHEMBL1130214, “6-(alkylamino)-9-alkylpurines. A new class of potential antipsychotic agents” (1997).

Legend:
Rattus norvegicus [1] = test: Inhibition of apomorphine-induced aggression in male rats after intraperitoneal administration of 25 mg/kg of compound; format: functional; conditions: ip
Method in brief: (§1)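 Male rats received a single screening dose, given in water or 0.5% methylcellulose as a solution or fine dispersion. Apomorphine-induced fighting in paired animals was observed starting 1 h after dosing, with five pairs per dose. The value is percent inhibition of fighting time at that dose. Stereotyped behavior was recorded during the fighting observation.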

Rattus norvegicus [2] = test: Ability of intraperitoneally administered compound to antagonise apomorphine-induced aggression in male rats.; format: functional
Method in brief: (§2)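 Male rats were dosed ip or orally as solutions or fine dispersions in water or 0.5% methylcellulose. Apomorphine-induced fighting between paired animals was scored 1 h after dosing, and stereotyped behavior was noted. Five pairs were used per dose. ED50 is the dose that cut fighting time by 50%, estimated approximately from two or three bracketing doses, and has no standard error.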

Rattus norvegicus [3] = test: Antagonists of apomorphine-induced aggression in male rats, administered perorally; format: functional; method in brief: as §2
Rattus norvegicus [4] = test: Inhibition of apomorphine-induced aggression in male rats after peroral administration of 25 mg/kg of compound; format: functional; conditions: route oral; method in brief: as §1
Rattus norvegicus [5] = test: Ability of intraperitoneally administered compound (25 mg/kg) to antagonise apomorphine-induced aggression in male rats; d indicates toxic at 25 mg/Kg; format: functional, organism-based
Rattus norvegicus [6] = test: Compounds were tested for their ability to antagonise apomorphine-induced aggression in male rats. compound was administered perorally.; format: functional; conditions: po; method in brief: as §2
[7] = Rattus norvegicus, ip, read-out: ED50
[8] = Rattus norvegicus, po, read-out: ED50

## c1nc(N2CCC2)c2ncn(CC3CC3)c2n1
Rattus norvegicus [1]
  inhibition in vivo at 25 mg/kg: 30%

## CCCOc1nc(NC2CC2)c2ncn(CC3CC3)c2n1
Rattus norvegicus [2]; [7]
  ED50: 2.5 mg/kg
Rattus norvegicus [3]; [8]
  ED50: 2.5 mg/kg

## CN(C)c1ncnc2c1ncn2Cc1cccc(N)c1
Rattus norvegicus [2]; [7]
  ED50: 23 mg/kg
Rattus norvegicus [3]; [8]
  ED50: 58 mg/kg

## CN(c1ncnc2c1ncn2CC1CC1)C1CC1
Rattus norvegicus [2]; [7]
  ED50: 7.5 mg/kg
Rattus norvegicus [3]; [8]
  ED50: 35 mg/kg

## COc1ccc(Cn2cnc3c(N(C)C)ncnc32)cc1
Rattus norvegicus [2]; [7]
  ED50: 58 mg/kg

## CC(C)Cn1cnc2c(N(C)C)ncnc21
Rattus norvegicus [2]; [7]
  ED50: 5 mg/kg
Rattus norvegicus [3]; [8]
  ED50: 22 mg/kg

## CN(c1ncnc2c1ncn2C1CC1)C1CC1
Rattus norvegicus [2]; [7]
  ED50: 4.5 mg/kg
Rattus norvegicus [3]; [8]
  ED50: 12.5 mg/kg

## c1nc(NC2CC2)c2ncn(CC3CCCC3)c2n1
Rattus norvegicus [2]; [7]
  ED50: 15 mg/kg

## CC(C1CC1)n1cnc2c(N(C=O)C3CC3)ncnc21 (stereo not drawn)
Rattus norvegicus [2]; [7]
  ED50: 2.5 mg/kg
Rattus norvegicus [3]; [8]
  ED50: 7.5 mg/kg

## CN(C)c1ncnc2c1ncn2Cc1ccccc1
Rattus norvegicus [2]; [7]
  ED50: 15 mg/kg
Rattus norvegicus [3]; [8]
  ED50: 52 mg/kg

## CCOc1nc(NC2CC2)c2ncn(CC3CC3)c2n1
Rattus norvegicus [2]; [7]
  ED50: 0.8 mg/kg
Rattus norvegicus [3]; [8]
  ED50: 4 mg/kg

## c1nc(NC2CC2)c2ncn(CC3CC3)c2n1
Rattus norvegicus [2]; [7]
  ED50: 4 mg/kg
Rattus norvegicus [3]; [8]
  ED50: 12 mg/kg

## O=CN(c1ncnc2c1ncn2C1CCC1)C1CC1
Rattus norvegicus [4]
  inhibition in vivo at 25 mg/kg: 0%
Rattus norvegicus [2]; [7]
  ED50: 20 mg/kg

## O=CN(c1ncnc2c1ncn2CC1CCC1)C1CC1
Rattus norvegicus [2]; [7]
  ED50: 7 mg/kg

## CCCNc1ncnc2c1ncn2CC1CC1
Rattus norvegicus [1]
  inhibition in vivo at 25 mg/kg: 0%

## CC(C)Cn1cnc2c(NC3CC3)ncnc21
Rattus norvegicus [4]
  inhibition in vivo at 25 mg/kg: 0%
Rattus norvegicus [2]; [7]
  ED50: 10 mg/kg

## c1nc(NC2CC2)c2ncn(C3CCCC3)c2n1
Rattus norvegicus [5]
  ED50: Toxic

## CCNc1nc(NC2CC2)c2ncn(CC3CC3)c2n1
Rattus norvegicus [6]
  ED50: 11 mg/kg
Rattus norvegicus [2]; [7]
  ED50: 9 mg/kg

## CC(C)n1cnc2c(N(C)C)ncnc21
Rattus norvegicus [2]; [7]
  ED50: 11 mg/kg
Rattus norvegicus [3]; [8]
  ED50: 15 mg/kg

## c1nc(NC2CC2)c2ncn(CC3CCC3)c2n1
Rattus norvegicus [2]; [7]
  ED50: 10 mg/kg
Rattus norvegicus [3]; [8]
  ED50: 44 mg/kg

## c1nc(NC2CCC2)c2ncn(CC3CC3)c2n1
Rattus norvegicus [1]
  inhibition in vivo at 25 mg/kg: 0%

## CCN(c1ncnc2c1ncn2CC1CC1)C1CC1
Rattus norvegicus [2]; [7]
  ED50: 20 mg/kg

## c1ccc(Nc2ncnc3c2ncn3CC2CC2)cc1
Rattus norvegicus [1]
  inhibition in vivo at 25 mg/kg: 0%

## CCC(C)n1cnc2c(N(C)C)ncnc21 (stereo not drawn)
Rattus norvegicus [2]; [7]
  ED50: 14 mg/kg

## CSc1nc(NC2CC2)c2ncn(CC3CC3)c2n1
Rattus norvegicus [2]; [7]
  ED50: 5 mg/kg

## CN(C)c1ncnc2c1ncn2Cc1cccc(NC(=O)C(N)Cc2ccccc2)c1 (stereo not drawn)
Rattus norvegicus [2]; [7]
  ED50: 27 mg/kg
Rattus norvegicus [3]; [8]
  ED50: 96 mg/kg

## CN(C)c1ncnc2c1ncn2Cc1ccc(N)cc1
Rattus norvegicus [2]; [7]
  ED50: 17 mg/kg

## Nc1nc(NC2CC2)c2ncn(CC3CC3)c2n1
Rattus norvegicus [4]
  inhibition in vivo at 25 mg/kg: 26%
Rattus norvegicus [2]; [7]
  ED50: 9 mg/kg

## FC(F)(F)c1nc(NC2CC2)c2ncn(CC3CC3)c2n1
Rattus norvegicus [2]; [7]
  ED50: 0.9 mg/kg
Rattus norvegicus [3]; [8]
  ED50: 2 mg/kg

## CN(C)c1ncnc2c1ncn2CC1CCCCC1
Rattus norvegicus [1]
  inhibition in vivo at 25 mg/kg: 0%

## CN(C)c1ncnc2c1ncn2C1CCCC1
Rattus norvegicus [1]
  inhibition in vivo at 25 mg/kg: 27%

## CC(C)N(C)c1ncnc2c1ncn2CC1CC1
Rattus norvegicus [1]
  inhibition in vivo at 25 mg/kg: 32%

## CNc1ncnc2c1ncn2CC1CC1
Rattus norvegicus [4]
  inhibition in vivo at 25 mg/kg: 38%
Rattus norvegicus [2]; [7]
  ED50: 12 mg/kg

## CCN(C)c1ncnc2c1ncn2CC1CC1
Rattus norvegicus [2]; [7]
  ED50: 12.5 mg/kg

## CCCn1cnc2c(N(C)C)ncnc21
Rattus norvegicus [2]; [7]
  ED50: 14 mg/kg
Rattus norvegicus [3]; [8]
  ED50: 15 mg/kg

## COc1nc(NC2CC2)c2ncn(CC3CC3)c2n1
Rattus norvegicus [6]
  ED50: 3.7 mg/kg

## CN(C)c1ncnc2c1ncn2C1CCCCC1
Rattus norvegicus [1]
  inhibition in vivo at 25 mg/kg: 70%

## O=CN(c1ncnc2c1ncn2C1CC1)C1CC1
Rattus norvegicus [2]; [7]
  ED50: 2.4 mg/kg
Rattus norvegicus [3]; [8]
  ED50: 7.4 mg/kg

## CN(C)c1ncnc2c1ncn2C
Rattus norvegicus [1]
  inhibition in vivo at 25 mg/kg: 30%

## CN(C)c1ncnc2c1ncn2CC1CCC1
Rattus norvegicus [2]; [7]
  ED50: 8 mg/kg

## CC(C1CC1)n1cnc2c(NC3CC3)ncnc21 (stereo in doubt; 59)
Rattus norvegicus [2]
  ED50: 4.5 mg/kg
Rattus norvegicus [3]
  ED50: 25 mg/kg

## CN(C)c1ncnc2c1ncn2Cc1ccccc1[N+](=O)[O-]
Rattus norvegicus [1]
  inhibition in vivo at 25 mg/kg: 0%

## CCCCn1cnc2c(NC3CC3)ncnc21
Rattus norvegicus [2]; [7]
  ED50: 18 mg/kg

## CC(C1CC1)n1cnc2c(NC3CC3)ncnc21 (stereo in doubt; 60)
Rattus norvegicus [2]
  ED50: 2 mg/kg
Rattus norvegicus [3]
  ED50: 9 mg/kg

## CN(C)c1ncnc2c1ncn2C1CCCCCC1
Rattus norvegicus [1]
  inhibition in vivo at 25 mg/kg: 0%

## CN(C)c1ncnc2c1ncn2Cc1cccc(C#N)c1
Rattus norvegicus [2]; [7]
  ED50: 13 mg/kg

## c1nc(NCC2CC2)c2ncn(CC3CC3)c2n1
Rattus norvegicus [1]
  inhibition in vivo at 25 mg/kg: 28%

## CC(C1CC1)n1cnc2c(NC3CC3)ncnc21 (stereo in doubt; 61)
Rattus norvegicus [2]
  ED50: 12.5 mg/kg
Rattus norvegicus [3]
  ED50: >25 mg/kg

## CCCCn1cnc2c(N(C)C)ncnc21
Rattus norvegicus [2]; [7]
  ED50: 10 mg/kg

## CN(C)c1ncnc2c1ncn2CC1CC1
Rattus norvegicus [2]; [7]
  ED50: 4.5 mg/kg
Rattus norvegicus [3]; [8]
  ED50: 17 mg/kg

## CN(C)c1ncnc2c1ncn2Cc1cccc(Cl)c1
Rattus norvegicus [2]; [7]
  ED50: 50 mg/kg

## CCCn1cnc2c(NC3CC3)ncnc21
Rattus norvegicus [2]; [7]
  ED50: 6 mg/kg

## Nc1ncnc2c1ncn2CC1CC1
Rattus norvegicus [2]; [7]
  ED50: 20 mg/kg

## CC(C)n1cnc2c(NC3CC3)ncnc21
Rattus norvegicus [2]; [7]
  ED50: 4 mg/kg
Rattus norvegicus [3]; [8]
  ED50: 30 mg/kg

## CN(C)c1ncnc2c1ncn2C1CCC1
Rattus norvegicus [2]; [7]
  ED50: 11 mg/kg
Rattus norvegicus [3]; [8]
  ED50: 26 mg/kg

## CCCCCn1cnc2c(N(C)C)ncnc21
Rattus norvegicus [1]
  inhibition in vivo at 25 mg/kg: 0%

## CNc1nc(NC2CC2)c2ncn(CC3CC3)c2n1
Rattus norvegicus [2]; [7]
  ED50: 3 mg/kg
Rattus norvegicus [3]; [8]
  ED50: 12.5 mg/kg

## CCn1cnc2c(N(C)C)ncnc21
Rattus norvegicus [2]; [7]
  ED50: 15 mg/kg

## c1nc(N2CCCCC2)c2ncn(CC3CC3)c2n1
Rattus norvegicus [1]
  inhibition in vivo at 25 mg/kg: 28%

## CN(C)c1ncnc2c1ncn2Cc1ccc(O)cc1
Rattus norvegicus [1]
  inhibition in vivo at 25 mg/kg: 0%

## CCN(CC)c1ncnc2c1ncn2CC1CC1
Rattus norvegicus [1]
  inhibition in vivo at 25 mg/kg: 0%

## c1nc(NC2CC2)c2ncn(C3CCC3)c2n1
Rattus norvegicus [2]; [7]
  ED50: 19 mg/kg

## CCC(C)n1cnc2c(NC3CC3)ncnc21 (stereo not drawn)
Rattus norvegicus [2]; [7]
  ED50: 13.5 mg/kg

## O=CN(c1ncnc2c1ncn2CC1CC1)C1CC1
Rattus norvegicus [2]; [7]
  ED50: 8 mg/kg
Rattus norvegicus [3]; [8]
  ED50: 30 mg/kg

## CCNc1ncnc2c1ncn2CC1CC1
Rattus norvegicus [2]; [7]
  ED50: 22 mg/kg

## c1nc(NC2CC2)c2ncn(C3CC3)c2n1
Rattus norvegicus [2]; [7]
  ED50: 4.5 mg/kg
Rattus norvegicus [3]; [8]
  ED50: 20 mg/kg

## CSCn1cnc2c(NC3CC3)ncnc21
Rattus norvegicus [2]; [7]
  ED50: 23 mg/kg

## CN(C)c1ncnc2c1ncn2Cc1ccccc1F
Rattus norvegicus [2]; [7]
  ED50: 37 mg/kg

## CC(=O)N(c1ncnc2c1ncn2C1CC1)C1CC1
Rattus norvegicus [1]
  inhibition in vivo at 25 mg/kg: 22%

## CC(C)(C)Nc1ncnc2c1ncn2CC1CC1
Rattus norvegicus [1]
  inhibition in vivo at 25 mg/kg: 0%

## Clc1nc(NC2CC2)c2ncn(CC3CC3)c2n1
Rattus norvegicus [2]; [7]
  ED50: 2.5 mg/kg
Rattus norvegicus [3]; [8]
  ED50: 4 mg/kg

## CN(C)c1ncnc2c1ncn2C1CC1
Rattus norvegicus [2]; [7]
  ED50: 9 mg/kg
Rattus norvegicus [3]; [8]
  ED50: 25 mg/kg
